Source: ChEMBL document CHEMBL4330087, “Synthesis, antimicrobial activity, attenuation of aminoglycoside resistance in MRSA, and ribosomal A-site binding of pyrene-neomycin conjugates” (Eur J Med Chem, 2019)
The source made the active and inactive calls. The rule behind the calls is not given here.

Assays:
[1] = tested on: Staphylococcus aureus; assay: Antibacterial activity against NEO-sensitive Staphylococcus aureus harboring NorA mutant at 6.25 uM after 15 to 20 hrs by CLSI protocol based microdilution assay relative to control; type: functional
How it was run: (§1)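 Exponential-phase cultures were exposed to 6.25 μM compound in duplicate with neomycin as reference, at 37 °C in a humidified incubator for 15-20 h. Broth and culture controls received sterile water with 1% DMSO. Percent growth inhibition was calculated against the growth and background controls.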

[2] = tested on: Klebsiella pneumoniae; assay: Antibacterial activity against Klebsiella pneumoniae NR-151410 at 6.25 uM after 15 to 20 hrs by CLSI protocol based microdilution assay relative to control; type: functional
How it was run: (§2)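 Single-concentration screen at 6.25 μM against exponential-phase cultures, in duplicate, with NEO as reference. Enterococcus was grown in BHI broth, M. smegmatis in TS broth with 0.05% Tween 80, and all other strains in TS broth. The 1% DMSO water vehicle was added to broth (background) and culture (growth control). Incubation was 37 °C, humidified, 15-20 h. Result is percent growth inhibition.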

[3] = Inhibition of Eis (unknown origin)
[4] = tested on: Enterococcus faecium; assay: Antibacterial activity against NEO-intermediate sensitive Enterococcus faecium BM4105-RF at 6.25 uM after 15 to 20 hrs by CLSI protocol based microdilution assay relative to control; type: functional; how it was run: as §2
[5] = tested on: Ribosomal RNA A-site; assay: Displacement of F-NEO from human mitochondrial rRNA-A site after 10 to 20 mins by fluorescence assay relative to NEO; type: nucleic-acid assay; set-up: concentration or dose not given beside the values
How it was run: (§3)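 100 nM F-NEO:A-site complex in 10 mM HEPES, 50 mM NaCl, 0.04 mM EDTA, pH 7.0, mixed with ligand and incubated 10-20 min at room temperature. Fluorescence read at ex 485/em 525 nm, in duplicate. Percent binding was computed from the intensities of ligand-treated complex, complex without ligand, and complex with neomycin.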

[6] = Inhibition of AAC(6')-1e (unknown origin)
[7] = tested on: Ribosomal RNA A-site; assay: Displacement of F-NEO from Escherichia coli rRNA-A site after 10 to 20 mins by fluorescence assay relative to NEO; type: nucleic-acid assay; set-up: concentration or dose not given beside the values; how it was run: as §3
[8] = tested on: Acinetobacter baumannii; assay: Antibacterial activity against NEO-sensitive Acinetobacter baumannii ATCC 19606 at 6.25 uM after 15 to 20 hrs by CLSI protocol based microdilution assay relative to control; type: functional, ATCC 19606 = CIP 70.34 = JCM 6841; how it was run: as §2
[9] = Displacement of F-NEO from human mitochondrial rRNA-A site C1410U mutant after 10 to 20 mins by fluorescence assay
How it was run: (§4)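 A 100 nM F-NEO:A-site RNA complex in 10 mM HEPES, 50 mM NaCl, 0.04 mM EDTA, pH 7.0 was titrated with 2-fold dilutions of ligand from 20 to 0.009 μM, or from 60 or 40 μM for weaker ligands. Incubated 10-20 min at room temperature, fluorescence read at ex 485/em 525 nm. IC50 from dose-response curve fit.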

[10] = tested on: Staphylococcus aureus; assay: Antibacterial activity against methicillin-resistant Staphylococcus aureus 33591 at 6.25 uM after 15 to 20 hrs by CLSI protocol based microdilution assay relative to control; type: functional; how it was run: as §1
[11] = target: Ribosomal RNA A-site; assay: Displacement of F-NEO from human mitochondrial rRNA-A site after 10 to 20 mins by fluorescence assay; type: nucleic-acid assay; how it was run: as §4
[12] = tested on: Staphylococcus aureus; assay: Antibacterial activity against NEO-sensitive Staphylococcus aureus 25923 at 6.25 uM after 15 to 20 hrs by CLSI protocol based microdilution assay relative to control; type: functional; how it was run: as §2
[13] = tested on: Mycolicibacterium smegmatis; assay: Antibacterial activity against NEO-sensitive Mycobacterium smegmatis at 6.25 uM after 15 to 20 hrs by CLSI protocol based microdilution assay relative to control; type: functional; how it was run: as §2
[14] = tested on: Staphylococcus aureus; assay: Antibacterial activity against methicillin-resistant Staphylococcus aureus A960649 at 6.25 uM after 15 to 20 hrs by CLSI protocol based microdilution assay relative to control; type: functional; how it was run: as §1
[15] = organism: Homo sapiens; assay: Displacement of F-NEO from human mitochondrial rRNA-A site A1490G mutant after 10 to 20 mins by fluorescence assay relative to NEO; how it was run: as §3
[16] = tested on: Staphylococcus aureus; assay: Antibacterial activity against methicillin-resistant Staphylococcus aureus SU-5 at 6.25 uM after 15 to 20 hrs by CLSI protocol based microdilution assay relative to control; type: functional; how it was run: as §1
[17] = Inhibition of AAC(3)-4 (unknown origin)
[18] = tested on: Listeria monocytogenes; assay: Antibacterial activity against NEO-sensitive Listeria monocytogenes ATCC 19115 at 6.25 uM after 15 to 20 hrs by CLSI protocol based microdilution assay relative to control; type: functional; how it was run: as §2
[19] = tested on: Staphylococcus epidermidis; assay: Antibacterial activity against NEO-sensitive Staphylococcus epidermidis 12384 at 6.25 uM after 15 to 20 hrs by CLSI protocol based microdilution assay relative to control; type: functional; how it was run: as §2
[20] = tested on: Ribosomal RNA A-site; assay: Displacement of F-NEO from human cytosolic rRNA-A site after 10 to 20 mins by fluorescence assay relative to NEO; type: nucleic-acid assay; set-up: concentration or dose not given beside the values; how it was run: as §3
[21] = tested on: Ribosomal RNA A-site; assay: Displacement of F-NEO from Escherichia coli rRNA-A site after 10 to 20 mins by fluorescence assay; type: nucleic-acid assay; how it was run: as §4
[22] = target: Ribosomal RNA A-site; assay: Displacement of F-NEO from human cytosolic rRNA-A site after 10 to 20 mins by fluorescence assay; type: nucleic-acid assay; how it was run: as §4
[23] = tested on: Pseudomonas aeruginosa; assay: Antibacterial activity against NEO-resistant Pseudomonas aeruginosa 27853 at 6.25 uM after 15 to 20 hrs by CLSI protocol based microdilution assay relative to control; type: functional; how it was run: as §1
[24] = tested on: Klebsiella oxytoca; assay: Antibacterial activity against NEO-sensitive Klebsiella oxytoca HM-625 at 6.25 uM after 15 to 20 hrs by CLSI protocol based microdilution assay relative to control; type: functional; how it was run: as §2
[25] = Antibacterial activity against NEO-sensitive Enterobacter cloacae 13047 at 6.25 uM after 15 to 20 hrs by CLSI protocol based microdilution assay relative to control; type: functional, Enterobacter cloacae subsp. cloacae, ATCC 13047; how it was run: as §2
[26] = tested on: Bacillus anthracis; assay: Antibacterial activity against NEO-sensitive Bacillus anthracis BA852 at 6.25 uM after 15 to 20 hrs by CLSI protocol based microdilution assay relative to control; type: functional; how it was run: as §1
[27] = tested on: Escherichia coli; assay: Antibacterial activity against NEO-sensitive Escherichia coli ATCC 25922 at 6.25 uM after 15 to 20 hrs by CLSI protocol based microdilution assay relative to control; type: functional; how it was run: as §2
[28] = Inhibition of APH(2\")-1a (unknown origin)
[29] = Inhibition of APH(3')-1a (unknown origin)
[30] = Inhibition of AAC(2')-1c (unknown origin)
[31] = tested on: Escherichia coli; assay: Antibacterial activity against NEO-sensitive Escherichia coli harboring TolC mutant at 6.25 uM after 15 to 20 hrs by CLSI protocol based microdilution assay relative to control; type: functional; how it was run: as §1
[32] = tested on: Enterococcus faecalis; assay: Antibacterial activity against NEO-intermediate sensitive Enterococcus faecalis ATCC 29212 at 6.25 uM after 15 to 20 hrs by CLSI protocol based microdilution assay relative to control; type: functional; how it was run: as §2
[33] = tested on: Staphylococcus aureus; assay: Antibacterial activity against methicillin-resistant Staphylococcus aureus M0602 at 6.25 uM after 15 to 20 hrs by CLSI protocol based microdilution assay relative to control; type: functional; how it was run: as §1

SMILES | Activity [1] | Activity [2] [%] | inhibition [3] | Activity [4] [%] | inhibition [5] [%] | inhibition [6] | inhibition [7] [%] | Activity [8] [%] | IC50 [9] [nM] | Activity [10] [%] | IC50 [11] [nM] | Activity [12] [%] | Activity [13] [%] | Activity [14] [%] | inhibition [15] [%] | Activity [16] | inhibition [17] | Activity [18] | Activity [19] [%] | inhibition [20] [%] | further results
NC[C@@H]1O[C@H](O[C@H]2[C@@H](O)[C@H](O[C@@H]3[C@@H](O)[C@H](N)C[C@H](N)[C@H]3O[C@H]3O[C@H](CN)[C@@H](O)[C@H](O)[C@H]3N)O[C@@H]2CSCCNC(=O)CCc2ccc3ccc4cccc5ccc2c3c45)[C@H](N)[C@@H](O)[C@@H]1O | inactive | 18 | Active | 26 | 88 | Active | 88 | 8 | 147 | 16 | 211 | 29 | 29 | 19 | 65 | inactive | Active | inactive | 56 | 91 | IC50 [21]: 191 nM; IC50 [22]: 204 nM; Activity [23]: 10%; Activity [24]: 14%; Activity [25]: 0%; Activity [26]: inactive; Activity [27]: 0%; inhibition [28]: Active; inhibition [29]: Active; inhibition [30]: Active; Activity [31]: inactive; Activity [32]: 10%; Activity [33]: inactive
NC[C@@H]1O[C@H](O[C@H]2[C@@H](O)[C@H](O[C@@H]3[C@@H](O)[C@H](N)C[C@H](N)[C@H]3O[C@H]3O[C@H](CN)[C@@H](O)[C@H](O)[C@H]3N)O[C@@H]2CNC(=O)Cc2ccc3ccc4cccc5ccc2c3c45)[C@H](N)[C@@H](O)[C@@H]1O | inactive | 10 | Active | 0 | 47 | Active | 33 | 6 | 274 | 27 | 339 | 30 | 38 | 15 | 22 | inactive | Active | inactive | 15 | 38 | IC50 [21]: 303 nM; IC50 [22]: 375 nM; Activity [23]: 19%; Activity [24]: 5%; Activity [25]: 0%; Activity [26]: inactive; Activity [27]: 7%; inhibition [28]: Active; inhibition [29]: Active; inhibition [30]: Active; Activity [31]: inactive; Activity [32]: 12%; Activity [33]: inactive
NC[C@@H]1O[C@H](O[C@H]2[C@@H](O)[C@H](O[C@@H]3[C@@H](O)[C@H](N)C[C@H](N)[C@H]3O[C@H]3O[C@H](CN)[C@@H](O)[C@H](O)[C@H]3N)O[C@@H]2CSCCNC(=O)Cc2ccc3ccc4cccc5ccc2c3c45)[C@H](N)[C@@H](O)[C@@H]1O | 60% | 23 | Active | 15 | 102 | Active | 101 | 6 | 70 | 0 | 90 | 48 | 43 | 7 | 102 | 39% | Active | 52% | 81 | 114 | IC50 [21]: 95 nM; IC50 [22]: 97 nM; Activity [23]: 0%; Activity [24]: 16%; Activity [25]: 5%; Activity [26]: 100%; Activity [27]: 0%; inhibition [28]: Active; inhibition [29]: Active; inhibition [30]: Active; Activity [31]: 100%; Activity [32]: 20%; Activity [33]: 32%
NC[C@@H]1O[C@H](O[C@H]2[C@@H](O)[C@H](O[C@@H]3[C@@H](O)[C@H](N)C[C@H](N)[C@H]3O[C@H]3O[C@H](CN)[C@@H](O)[C@H](O)[C@H]3N)O[C@@H]2CSCCNC(=O)CCCc2ccc3ccc4cccc5ccc2c3c45)[C@H](N)[C@@H](O)[C@@H]1O | 53% | 20 | inactive | 0 | 74 | inactive | 78 | 10 | 126 | 20 | 168 | 36 | 41 | 30 | 58 | 34% | inactive | 49% | 82 | 66 | IC50 [21]: 148 nM; IC50 [22]: 175 nM; Activity [23]: 7%; Activity [24]: 13%; Activity [25]: 0%; Activity [26]: 100%; Activity [27]: 7%; inhibition [28]: inactive; inhibition [29]: inactive; inhibition [30]: inactive; Activity [31]: 100%; Activity [32]: 18%; Activity [33]: 32%
